Data taken from article PMC2802833 (Journal of Alzheimer's disease : JAD, 2009).
Strand notation (5' to 3'): a small letter for the sugar, then the base; units joined by * are phosphorothioate-linked, units joined directly phosphodiester-linked; [ ] holds rarer units or linkages, { } end groups; capitals alone tell only the bases. d = 2'-deoxy (DNA)

Tests used:
[1] = biological target: LRP-1 (Mus musculus, UniProt Q91ZX7); test: Inhibition by RAP of brain-to-blood efflux of i.c.v. I-Aβ42; format: in vivo; details: n = 9/group
[2] = Saturability of brain uptake for cocktail ODNs; format: in vivo; details: 10 μg/mouse unlabeled PS-ODN i.v., brain/serum ratio at 30 min; n = 8-9/group
Outline: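 Labelled 19mer or 23mer (5 × 10^5 cpm/200 μl lactated Ringer's–1% BSA) was given i.v. with or without 10 μg/mouse of the corresponding unlabelled phosphorothioate oligonucleotide. Brain and serum were collected 30 min after injection. Results were expressed as brain/serum ratios.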

[3] = In vivo brain-to-blood efflux rate of i.c.v. P-Olg; design: species or system mouse; details: after i.c.v. injection, 5 × 10^3 cpm/μl, 2-20 min; n = 2-3 mice/time point
Outline: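 Oligonucleotide was kinase-labelled, ethanol-precipitated, stored at −70°C and used within 48 h. After i.c.v. injection into anaesthetised mice, animals were decapitated at 2, 5, 10 or 20 min and brain radioactivity counted. The t = 0 level came from urethane-overdosed mice. Log % injected dose was plotted against time, and the slope (efflux rate) was obtained by linear regression. n = 2–3 mice/time point.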

[4] = tested on: primary mouse BMEC monolayers; test: Transport; format: cell-based; details: 1 μg/mL unlabeled Aβ42 added to abluminal chamber; n = 13-15/group
Outline: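 Primary mouse brain endothelial cells were isolated by enzyme digestion and Percoll gradient. They were seeded at 4 × 10^4 cells/insert on fibronectin/collagen IV-coated 0.33 cm2, 0.4 μm polyester Transwells and grown to confluence (~3 days) in DMEM/F-12 with 20% plasma-derived serum, bFGF and 500 nM hydrocortisone. Assays ran in HEPES buffer pH 7.4 with 1% BSA. Radio-iodinated Aβ42 (1 × 10^6 cpm/mL) was placed in the loading chamber, with or without unlabelled Aβ42 (1 μg/mL). TCA-precipitable counts were used to give clearance and membrane-corrected permeability (cm/min).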

[5] = tested on: LRP-1; test: Immunohistochemistry of LRP-1 in isolated mouse brain microvessels; format: cell-based; details: isolated MBMs, 10 μg/mL, 24 h; buffer = 100%; n = 5-6 slides/group
Outline: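 Cerebral cortices from 10–12 adult male CD-1 mice, meninges removed, were homogenised in cold HEPES/dextran stock buffer. Microvessels were isolated by nylon-mesh filtration and dextran centrifugation, then kept in incubation buffer pH 7.4. They were exposed to buffer, random antisense or antisense cocktail (10 μg/mL) for 24 h. Vessels were heat-fixed, fixed in 3.7% formaldehyde and Triton-permeabilised, then stained overnight at 4°C with anti-LRP-1 antibody (10 μg/mL). Mean fluorescence was measured from 5–6 […]/group.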

Sequence of LRP-1 (Mus musculus, UniProt Q91ZX7) (Q91ZX7 20-4545): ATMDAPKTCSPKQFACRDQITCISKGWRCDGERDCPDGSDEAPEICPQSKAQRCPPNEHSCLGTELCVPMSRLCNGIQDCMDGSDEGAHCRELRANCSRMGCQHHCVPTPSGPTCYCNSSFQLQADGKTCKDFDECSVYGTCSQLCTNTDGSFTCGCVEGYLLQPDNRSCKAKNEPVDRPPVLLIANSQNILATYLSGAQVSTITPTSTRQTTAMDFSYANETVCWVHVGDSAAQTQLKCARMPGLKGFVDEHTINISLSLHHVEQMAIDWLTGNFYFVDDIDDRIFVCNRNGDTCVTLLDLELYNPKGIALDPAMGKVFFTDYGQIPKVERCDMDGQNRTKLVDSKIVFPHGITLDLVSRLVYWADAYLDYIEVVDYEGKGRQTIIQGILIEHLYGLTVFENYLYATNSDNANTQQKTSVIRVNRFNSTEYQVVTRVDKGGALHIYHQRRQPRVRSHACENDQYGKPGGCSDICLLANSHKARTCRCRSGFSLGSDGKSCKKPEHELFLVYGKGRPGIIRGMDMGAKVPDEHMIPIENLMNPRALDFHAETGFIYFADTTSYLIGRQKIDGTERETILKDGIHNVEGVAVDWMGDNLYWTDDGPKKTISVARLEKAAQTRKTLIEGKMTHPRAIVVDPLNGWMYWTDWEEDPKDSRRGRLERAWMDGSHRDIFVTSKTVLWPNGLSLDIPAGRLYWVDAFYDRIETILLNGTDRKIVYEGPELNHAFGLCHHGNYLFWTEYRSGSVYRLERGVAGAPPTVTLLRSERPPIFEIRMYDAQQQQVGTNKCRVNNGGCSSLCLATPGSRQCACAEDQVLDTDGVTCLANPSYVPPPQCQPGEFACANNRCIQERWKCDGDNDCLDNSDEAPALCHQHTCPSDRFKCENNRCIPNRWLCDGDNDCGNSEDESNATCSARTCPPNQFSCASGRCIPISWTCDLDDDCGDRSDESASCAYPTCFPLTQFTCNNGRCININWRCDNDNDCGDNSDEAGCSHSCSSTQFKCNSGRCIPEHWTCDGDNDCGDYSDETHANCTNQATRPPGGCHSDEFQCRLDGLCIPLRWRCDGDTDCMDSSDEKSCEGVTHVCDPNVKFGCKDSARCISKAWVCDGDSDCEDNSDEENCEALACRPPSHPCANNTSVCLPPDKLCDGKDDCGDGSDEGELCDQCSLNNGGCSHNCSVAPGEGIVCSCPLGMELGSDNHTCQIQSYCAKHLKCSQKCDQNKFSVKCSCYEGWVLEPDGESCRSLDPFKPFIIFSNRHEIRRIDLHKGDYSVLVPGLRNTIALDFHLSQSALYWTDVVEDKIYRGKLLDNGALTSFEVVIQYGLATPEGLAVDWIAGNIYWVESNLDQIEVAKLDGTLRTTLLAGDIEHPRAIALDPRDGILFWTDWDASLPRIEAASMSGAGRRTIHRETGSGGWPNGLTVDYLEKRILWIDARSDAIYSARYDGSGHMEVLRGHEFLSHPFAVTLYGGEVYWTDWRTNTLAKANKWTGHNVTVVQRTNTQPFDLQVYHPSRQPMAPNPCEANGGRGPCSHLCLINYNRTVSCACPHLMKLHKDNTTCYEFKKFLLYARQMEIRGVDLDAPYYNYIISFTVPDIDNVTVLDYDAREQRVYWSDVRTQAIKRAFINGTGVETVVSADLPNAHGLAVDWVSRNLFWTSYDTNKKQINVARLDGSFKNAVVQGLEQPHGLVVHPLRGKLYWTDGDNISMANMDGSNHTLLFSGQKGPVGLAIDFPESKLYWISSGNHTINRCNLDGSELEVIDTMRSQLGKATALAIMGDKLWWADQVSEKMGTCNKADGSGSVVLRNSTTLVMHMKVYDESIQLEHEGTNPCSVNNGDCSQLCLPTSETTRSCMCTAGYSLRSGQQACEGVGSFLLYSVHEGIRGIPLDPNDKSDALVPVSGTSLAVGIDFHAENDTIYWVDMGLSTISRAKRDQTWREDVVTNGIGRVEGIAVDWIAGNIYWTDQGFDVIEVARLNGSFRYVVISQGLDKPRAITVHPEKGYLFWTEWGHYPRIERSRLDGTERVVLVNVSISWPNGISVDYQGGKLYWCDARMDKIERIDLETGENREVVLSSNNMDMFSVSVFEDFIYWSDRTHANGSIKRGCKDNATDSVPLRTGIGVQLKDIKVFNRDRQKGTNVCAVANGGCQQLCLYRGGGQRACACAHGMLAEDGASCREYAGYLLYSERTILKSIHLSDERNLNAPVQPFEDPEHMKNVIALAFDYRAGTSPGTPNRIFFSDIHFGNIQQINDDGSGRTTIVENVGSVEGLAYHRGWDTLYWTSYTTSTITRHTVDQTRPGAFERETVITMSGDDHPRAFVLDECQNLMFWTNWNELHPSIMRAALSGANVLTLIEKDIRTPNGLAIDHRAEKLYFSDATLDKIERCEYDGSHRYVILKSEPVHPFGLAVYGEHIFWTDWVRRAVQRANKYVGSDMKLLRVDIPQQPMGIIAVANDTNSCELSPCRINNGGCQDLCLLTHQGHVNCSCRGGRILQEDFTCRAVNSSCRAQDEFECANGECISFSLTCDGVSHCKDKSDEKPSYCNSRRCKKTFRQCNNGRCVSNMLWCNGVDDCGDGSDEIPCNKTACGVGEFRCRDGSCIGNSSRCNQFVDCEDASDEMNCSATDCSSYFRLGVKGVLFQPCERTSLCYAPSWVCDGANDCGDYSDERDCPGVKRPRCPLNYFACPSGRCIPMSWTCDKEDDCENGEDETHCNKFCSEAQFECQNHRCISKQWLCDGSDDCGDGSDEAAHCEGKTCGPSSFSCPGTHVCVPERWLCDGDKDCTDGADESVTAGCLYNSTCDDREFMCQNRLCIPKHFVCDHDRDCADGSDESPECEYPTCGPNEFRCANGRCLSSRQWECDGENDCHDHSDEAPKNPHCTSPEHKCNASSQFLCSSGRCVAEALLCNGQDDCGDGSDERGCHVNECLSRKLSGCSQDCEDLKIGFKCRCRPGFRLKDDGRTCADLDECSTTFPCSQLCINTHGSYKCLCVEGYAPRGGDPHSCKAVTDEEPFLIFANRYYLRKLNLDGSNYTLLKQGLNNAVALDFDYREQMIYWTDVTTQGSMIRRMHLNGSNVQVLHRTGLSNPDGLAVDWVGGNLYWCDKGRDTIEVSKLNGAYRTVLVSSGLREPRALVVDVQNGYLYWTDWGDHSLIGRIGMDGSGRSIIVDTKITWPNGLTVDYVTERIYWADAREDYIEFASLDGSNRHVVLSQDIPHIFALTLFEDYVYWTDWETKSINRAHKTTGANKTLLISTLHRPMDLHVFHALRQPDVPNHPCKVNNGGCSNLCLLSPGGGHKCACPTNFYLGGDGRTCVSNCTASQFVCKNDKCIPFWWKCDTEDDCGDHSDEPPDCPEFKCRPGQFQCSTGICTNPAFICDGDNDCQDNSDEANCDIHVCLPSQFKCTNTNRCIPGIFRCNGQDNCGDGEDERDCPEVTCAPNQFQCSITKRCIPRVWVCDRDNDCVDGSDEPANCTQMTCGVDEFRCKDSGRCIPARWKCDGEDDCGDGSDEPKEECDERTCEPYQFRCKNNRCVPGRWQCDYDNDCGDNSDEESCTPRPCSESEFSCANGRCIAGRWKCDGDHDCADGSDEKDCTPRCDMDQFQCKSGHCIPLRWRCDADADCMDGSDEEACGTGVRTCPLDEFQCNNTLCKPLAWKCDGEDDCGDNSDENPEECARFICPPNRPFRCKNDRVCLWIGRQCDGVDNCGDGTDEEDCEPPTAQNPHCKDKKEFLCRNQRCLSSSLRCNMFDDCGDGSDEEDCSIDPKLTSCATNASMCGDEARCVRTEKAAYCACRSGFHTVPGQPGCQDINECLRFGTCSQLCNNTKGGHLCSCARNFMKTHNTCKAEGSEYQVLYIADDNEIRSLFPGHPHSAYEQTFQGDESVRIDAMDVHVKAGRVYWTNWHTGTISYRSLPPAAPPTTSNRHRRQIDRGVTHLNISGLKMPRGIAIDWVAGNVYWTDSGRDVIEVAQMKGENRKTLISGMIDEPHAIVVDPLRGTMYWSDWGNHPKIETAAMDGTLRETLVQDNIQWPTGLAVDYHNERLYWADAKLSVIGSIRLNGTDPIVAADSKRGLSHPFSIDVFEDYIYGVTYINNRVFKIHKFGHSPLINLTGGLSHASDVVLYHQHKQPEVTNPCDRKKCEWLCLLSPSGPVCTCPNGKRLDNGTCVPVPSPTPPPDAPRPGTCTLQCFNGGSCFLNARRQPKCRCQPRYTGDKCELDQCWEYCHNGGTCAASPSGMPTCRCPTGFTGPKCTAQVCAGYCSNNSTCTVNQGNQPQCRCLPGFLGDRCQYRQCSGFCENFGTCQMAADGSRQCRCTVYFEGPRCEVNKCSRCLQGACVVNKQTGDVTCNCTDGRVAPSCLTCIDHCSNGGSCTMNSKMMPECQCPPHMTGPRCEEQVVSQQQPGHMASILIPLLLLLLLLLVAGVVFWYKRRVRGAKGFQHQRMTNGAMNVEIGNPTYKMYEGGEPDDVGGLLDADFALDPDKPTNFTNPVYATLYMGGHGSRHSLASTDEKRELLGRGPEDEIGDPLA

Substance | brain uptake on co-administration of unlabeled PS-ODN (saturability) [2] | half-time clearance from brain [3] [min] | further results
receptor-associated protein [RAP] | – | – | brain-to-blood efflux of i.c.v. administered I-Aβ42 [1]: inhibits
P-23mer: 23mer (Anti-LRP1) phosphorothioate ODN 5′-(_P=S)GTGTGGGCCGATGCAAACAGCAG-3′, designed to bind the translation start site (nt 442–418) (antisense dG*dT*dG*dT*dG*dG*dG*dC*dC*dG*dA*dT*dG*dC*dA*dA*dA*dC*dA*dG*dC*dA*dG) | significantly decreased | 47.8 | –
Aβ42: 42 amino acid murine Aβ (Bachem), unlabeled, used as competitor of I-Aβ42 transport | – | – | abluminal-to-luminal transport of I-Aβ42 (saturability) [4]: significantly (p < 0.01) inhibited
random antisense: 21mer (Random) control PS-ODN 5′-(_P=S)GAGAAGGTTGTGTGATCTTCA, no sequence homology with any mouse genes (antisense dG*dA*dG*dA*dA*dG*dG*dT*dT*dG*dT*dG*dT*dG*dA*dT*dC*dT*dT*dC*dA) | – | – | mean fluorescent intensity (LRP-1 immunofluorescence) [5]: 111.14%
P-19mer: 19mer (Anti-LRP1) phosphorothioate ODN 5′-(_P=S)TGATTTGGTCTCTGCAGGC-3′, directed at an LRP-1 coding region (nt 559–541) (antisense dT*dG*dA*dT*dT*dT*dG*dG*dT*dC*dT*dC*dT*dG*dC*dA*dG*dG*dC) | not significantly decreased | 231.5 | –
